Type in all cases: functional
The subject of experiment [1] is Brassica napus. As to the kind of experiment: Postemergence herbicidal activity against Brassica napus (oilseed rape) under greenhouse condition at 1.5 kg/ha applied after expansion of true leaf. Summed up:
(§1)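 Seeds sown in 6-cm-diameter boxes of artificial mixed soil. Boxes were kept under plastic film until emergence to hold moisture, and plants were grown in a greenhouse. Above-ground fresh weight was weighed 10 days after treatment. Control efficiency is reported as percent inhibition.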

Experiment [2] has as its system Brassica napus. The experiment can be described thus: Postemergence herbicidal activity against Brassica napus (oilseed rape) under greenhouse condition at 375 g/ha applied after expansion of true leaf. The essentials: as §1
The test system of experiment [3] is Amaranthus retroflexus. As to the kind of experiment: Post-emergence herbicidal activity against Amaranthus retroflexus under greenhouse condition at 750 g/ha applied after expansion of true leaf. The essentials: as §1
Experiment [4] has as its system Amaranthus retroflexus. As to the kind of experiment: Post-emergence herbicidal activity against Amaranthus retroflexus under greenhouse condition at 1.5 kg/ha applied after expansion of true leaf. Summed up:
as §1

Experiment [5] has as its system Brassica napus. As to the kind of experiment: Preemergence herbicidal activity against Brassica napus (oilseed rape) under greenhouse condition at 1.5 kg/ha applied immediately after seed planting. The essentials: as §1
In experiment [6] the test system is Medicago sativa. As to the kind of experiment: Preemergence herbicidal activity against Medicago sativa (alfalfa) under greenhouse condition at 1.5 kg/ha applied immediately after seed planting. The essentials:
as §1

Experiment [7] has as its system Medicago sativa. The experiment can be described thus: Postemergence herbicidal activity against Medicago sativa (alfalfa) under greenhouse condition at 1.5 kg/ha applied after expansion of true leaf. The essentials:
as §1

Experiment [8] has as its system Brassica napus. The experiment can be described thus: Postemergence herbicidal activity against Brassica napus (oilseed rape) under greenhouse condition at 187.5 g/ha applied after expansion of true leaf. The essentials: as §1
In experiment [9] the test system is Amaranthus retroflexus. As to the kind of experiment: (§2) Post-emergence herbicidal activity against Amaranthus retroflexus under greenhouse condition at […] applied after expansion of true leaf. The essentials:
as §1

The subject of experiment [10] is Amaranthus retroflexus. As to the kind of experiment: Pre-emergence herbicidal activity against Amaranthus retroflexus under greenhouse condition at 1.5 kg/ha applied immediately after seed planting. Summed up: as §1
Experiment [11] has as its system Amaranthus retroflexus. Described as §2. Summed up:
as §1
The source holds these as a separate data set.

Experiment [12] concerns Brassica napus. The experiment can be described thus: Postemergence herbicidal activity against Brassica napus (oilseed rape) under greenhouse condition at 750 g/ha applied after expansion of true leaf. Summed up: as §1
Experiment [13] relates to Brassica napus. The experiment can be described thus: Postemergence herbicidal activity against Brassica napus (oilseed rape) under greenhouse condition at 75 g/ha applied after expansion of true leaf. Summed up:
as §1

In experiment [14] the test system is Brassica napus. As to the kind of experiment: Postemergence herbicidal activity against Brassica napus (oilseed rape) under greenhouse condition at 37.5 g/ha applied after expansion of true leaf. Summed up: as §1
Experiment [15] relates to Brassica napus. As to the kind of experiment: Postemergence herbicidal activity against Brassica napus (oilseed rape) under greenhouse condition at 150 g/ha applied after expansion of true leaf. Summed up: as §1
The subject of experiment [16] is Brassica napus. As to the kind of experiment: Postemergence herbicidal activity against Brassica napus (oilseed rape) under greenhouse condition at 18.75 g/ha applied after expansion of true leaf. The essentials: as §1
Experiment [17] has as its system Brassica napus. As to the kind of experiment: Postemergence herbicidal activity against Brassica napus (oilseed rape) under greenhouse condition at 300 g/ha applied after expansion of true leaf. Summed up: as §1

The source of these data is ChEMBL document CHEMBL3044690, “Synthesis and herbicidal activity of 2-cyano-3-(2-chlorothiazol-5-yl)methylaminoacrylates” (2004).

Take `CCOCCOC(=O)/C(C#N)=C(/C)NCc1cnc(Cl)s1`: the Activity came to 95% in the experiment on Brassica napus [1]; 59% with Brassica napus [2]; 98% in the experiment with Amaranthus retroflexus [3]; 100% in the experiment with Amaranthus retroflexus [4]; 93% in the experiment with Brassica napus [5]; 47% in the experiment on Medicago sativa [6]. Further, the Activity in the experiment on Medicago sativa [7] is 94%; in the experiment with Brassica napus [8], 39%; in the experiment with Amaranthus retroflexus [9] it was 73%; in the experiment on Amaranthus retroflexus [10] it was 87%; in the experiment on Amaranthus retroflexus [11], 78%; in the experiment with Brassica napus [12], 96%.
For `COCCOC(=O)/C(C#N)=C(/C)NCc1cnc(Cl)s1`, the Activity in the experiment with Brassica napus [1] is recorded as 100%; with Amaranthus retroflexus [4] it was 81%; in the experiment on Brassica napus [5], 78%; in the experiment with Medicago sativa [6], 0%; in the experiment with Medicago sativa [7], 26%; with Amaranthus retroflexus [10], 45%.
On to `CCOCCOC(=O)/C(C#N)=C(/CC)NCc1cnc(Cl)s1`, for which the Activity in the experiment with Brassica napus [1] stood at 100%; in the experiment on Brassica napus [2], 60%; with Amaranthus retroflexus [3] it was 57%; in the experiment with Amaranthus retroflexus [4], 83%; with Brassica napus [5], 91%; with Medicago sativa [6], 46%. Also, the Activity worked out at 70% in the experiment on Medicago sativa [7]; 29% in the experiment with Brassica napus [8]; 42% in the experiment with Amaranthus retroflexus [9]; 70% in the experiment on Amaranthus retroflexus [10]; 50% with Amaranthus retroflexus [11]; 69% with Brassica napus [12].
As for `CCOCCOC(=O)/C(C#N)=C(\NCc1cnc(Cl)s1)SC`, the Activity is listed as 100% in the experiment on Brassica napus [1]; 57% in the experiment with Brassica napus [2]; 91% with Amaranthus retroflexus [3]; 78% with Amaranthus retroflexus [4]; 40% in the experiment on Brassica napus [5]; 28% with Medicago sativa [6]. Also, the Activity worked out at 49% in the experiment with Medicago sativa [7]; 48% in the experiment on Brassica napus [8]; 41% in the experiment on Amaranthus retroflexus [9]; 76% in the experiment on Amaranthus retroflexus [10]; 48% in the experiment with Amaranthus retroflexus [11]; 100% in the experiment on Brassica napus [12].
Consider `CCOCCOC(=O)/C(C#N)=C(\NCc1ccc(Cl)cc1)C(C)C`, for which the Activity with Brassica napus [1] is reported as 96%; with Amaranthus retroflexus [4], 94%; in the experiment with Brassica napus [5], 0%; with Medicago sativa [6], 0%; with Medicago sativa [7], 28%; in the experiment with Amaranthus retroflexus [10], 52%.
Regarding `CCOCCOC(=O)/C(C#N)=C(\NCc1cnc(Cl)s1)C(C)C`, the Activity in the experiment with Brassica napus [1] came to 100%; in the experiment on Brassica napus [13], 98%; in the experiment with Brassica napus [2], 100%; with Amaranthus retroflexus [3], 100%; in the experiment with Brassica napus [14] it was 52%; with Brassica napus [15] it was 100%. In addition, the Activity in the experiment on Amaranthus retroflexus [4] was 96%; in the experiment with Brassica napus [5], 96%; in the experiment with Medicago sativa [6], 16%; in the experiment on Medicago sativa [7], 19%; in the experiment with Brassica napus [8], 100%; in the experiment with Amaranthus retroflexus [9], 67%. In addition, the Activity with Brassica napus [16] came to 15%; in the experiment with Amaranthus retroflexus [10], 54%; in the experiment on Amaranthus retroflexus [11], 81%; in the experiment on Brassica napus [12], 100%; in the experiment on Brassica napus [17], 100%.
